Source: ChEMBL document CHEMBL1126267, “A novel synthesis and potent antiinflammatory activity of 4-hydroxy-2(1H)-oxo-1-phenyl-1,8-naphthyridine-3-carboxamides” (1992)

Legend:
Type in all cases: functional
Rattus norvegicus [1] = assay: Antiinflammatory activity on Carrageenan rat's paw edema(CPE) after peroral administration of 30 mg/kg dose with control swelling of 75.8%; details: route oral
Rattus norvegicus [2] = assay: Compound was tested for the inhibition of Zymosan-induced rat's paw edema(ZPE) after peroral administration of 10 mg/kg dose; details: po
Procedure, shortened: (§1)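 Male Wistar rats weighing about 150 g were dosed orally with compound suspended in 5% arabic gum. 1 h later, 1% zymosan in 0.1 mL saline was injected subplantarly into the hind paw. Paw volume was measured by plethysmograph before dosing and 4 h after zymosan, with edema as the volume difference. Inhibition % was derived from mean swelling versus the control group.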

Rattus norvegicus [3] = assay: Inhibition of Zymosan-induced rat's paw edema(ZPE) after peroral administration of 100 mg/kg dose.; details: route oral
Procedure, shortened: (§2)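 Male Wistar rats (about 150 g) were dosed orally with compound suspended in 5% arabic gum, 1 h before a subplantar hind-paw injection of 0.1 mL saline. The irritant was 1% zymosan for 33 or 1% λ-carrageenin for 34. Paw volume was measured by plethysmograph before dosing and at 4 h (zymosan) or 3 h (carrageenin). Swelling is relative to initial volume, as mean ± SEM. % inhibition is versus the control group's mean swelling.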

Rattus norvegicus [4] = assay: Compound was tested for the inhibition of rat reversed passive Arthus pleurisy after peroral administration of 25 mg/kg dose at 0.32+/-0.07 mL of exudate volume (injected intrapleurally); details: route oral
Procedure, shortened: (§3)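 Male Wistar rats (about 250 g) under ether received 0.2 mL rabbit anti-egg-albumin antiserum intrapleurally. Thirty min later they got 15 mg EA/100 g body weight in 0.1 mL saline iv. Compounds were given orally beforehand. Rats were killed 4.5 h after induction and the thoracic cavity rinsed with 5 mL saline. Exudate volume and infiltrated cell count were read as mean ± SE. % inhibition is versus control.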

Rattus norvegicus [5] = assay: Compound was tested for the inhibition of Carrageenan rat's paw edema(CPE) after peroral administration of 10 mg/kg dose
Rattus norvegicus [6] = assay: Compound was tested for the inhibition of rat reversed passive Arthus pleurisy after peroral administration of 100 mg/kg dose at 2.96 +/- 0.16*10e6 no of cells; details: route oral
Procedure, shortened: (§4)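 Male Wistar rats (about 250 g) were given compound orally before the antiserum. Under ether anesthesia, 0.2 mL rabbit anti-egg albumin antiserum was injected intrapleurally. After 30 min, egg albumin (15 mg/100 g body weight in 0.1 mL saline) was given iv. Rats were killed 4.5 h later and the thoracic cavity was rinsed with 5 mL saline. Exudate volume and infiltrated cell number were measured, with inhibition % versus controls as mean ± SEM.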

Rattus norvegicus [7] = assay: Inhibition of carrageenan-induced rat's paw edema (CPE) after peroral administration of 100 mg/kg dose.; details: route oral; procedure, shortened: as §2
Rattus norvegicus [8] = assay: Compound was tested for the inhibition of arachidonic acid-induced rat's paw edema(APE) after peroral administration of 3 mg/kg dose; details: route oral
Procedure, shortened: (§5)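 Test: arachidonic acid paw edema in male Wistar rats of about 150 g. Oral dosing in 5% arabic gum came 1 h before subplantar injection of 1% arachidonic acid sodium salt in 0.1 mL saline into the hind paw. Plethysmograph paw volume was read before dosing and 1 h post-irritant, and edema = volume difference. % inhibition was taken from mean swelling against controls.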

Rattus norvegicus [9] = assay: Compound was tested for the inhibition of arachidonic acid-induced rat's paw edema(APE) after peroral administration of 3 mg/kg dose with control swelling of 51.6%; details: route oral; procedure, shortened: as §5
Rattus norvegicus [10] = assay: Compound was tested for the inhibition of rat reversed passive Arthus pleurisy after peroral administration of 10 mg/kg dose at 4.30+/-0.41*10e6 no of cells; details: route oral; procedure, shortened: as §4
Rattus norvegicus [11] = assay: Antiinflammatory activity on Zymosan-induced rat's paw edema(ZPE) after peroral administration of 3 mg/kg dose with control swelling of 68.1%; details: route oral; procedure, shortened: as §1
Rattus norvegicus [12] = assay: Compound was tested for the inhibition of rat reversed passive Arthus pleurisy after peroral administration of 100 mg/kg dose at 2.96*10e6 no of cells with 3.86*10e6 cells of control; details: route oral; procedure, shortened: as §4
Rattus norvegicus [13] = assay: Compound was tested for the inhibition of Zymosan-induced rat's paw edema(ZPE) after peroral administration of 30 mg/kg dose; details: route oral; procedure, shortened: as §1
Rattus norvegicus [14] = assay: Compound was tested for the inhibition of rat reversed passive Arthus pleurisy after peroral administration of 5 mg/kg dose at 3.54+/-0.06*10e6 no of cells; details: route oral; procedure, shortened: as §3
Rattus norvegicus [15] = assay: Antiinflammatory activity on Zymosan-induced rat's paw edema(ZPE) after peroral administration of 10 mg/kg dose with control swelling of 68.1%; details: route oral; procedure, shortened: as §1
Rattus norvegicus [16] = assay: Compound was tested for the inhibition of Zymosan-induced rat's paw edema(ZPE) after peroral administration of 3 mg/kg dose; details: route oral; procedure, shortened: as §1
Rattus norvegicus [17] = assay: Antiinflammatory activity on Zymosan-induced rat's paw edema(ZPE) after peroral administration of 30 mg/kg dose with control swelling of 68.1%; details: route oral; procedure, shortened: as §1
Rattus norvegicus [18] = assay: Compound was tested for the inhibition of rat reversed passive Arthus pleurisy after peroral administration of 25 mg/kg dose at 4.25+/-0.1*10e6 no of cells; details: route oral; procedure, shortened: as §3
Rattus norvegicus [19] = assay: Compound was tested for the inhibition of rat reversed passive Arthus pleurisy after peroral administration of 100 mg/kg dose at 0.28+/-0.06 mL of exudate volume (injected intrapleurally); details: route oral; procedure, shortened: as §4
Rattus norvegicus [20] = assay: Compound was tested for the inhibition of arachidonic acid-induced rat's paw edema(APE) after peroral administration of 30 mg/kg dose with control swelling of 51.6%; details: route oral
Rattus norvegicus [21] = assay: Compound was tested for the inhibition of rat reversed passive Arthus pleurisy after peroral administration of 5 mg/kg dose at 0.4+/-0.04 mL of exudate volume (injected intrapleurally); details: route oral; procedure, shortened: as §3
Rattus norvegicus [22] = assay: Compound was tested for the inhibition of rat reversed passive Arthus pleurisy after peroral administration of 10 mg/kg dose at 0.37+/-0.07 mL of exudate volume (injected intrapleurally); details: route oral; procedure, shortened: as §4
Rattus norvegicus [23] = assay: Antiinflammatory activity on Carrageenan rat's paw edema(CPE) after peroral administration of 100 mg/kg dose with control swelling of 64.2%; details: route oral
Rattus norvegicus [24] = assay: Compound was tested for the inhibition of arachidonic acid-induced rat's paw edema(APE) after peroral administration of 10 mg/kg dose with control swelling of 51.6%; details: route oral; procedure, shortened: as §5
Rattus norvegicus [25] = assay: Compound was tested for the inhibition of arachidonic acid-induced rat's paw edema(APE) after peroral administration of 10 mg/kg dose; details: route oral; procedure, shortened: as §5
Rattus norvegicus [26] = assay: Compound was tested for the inhibition of Carrageenan rat's paw edema(CPE) after peroral administration of 3 mg/kg dose; details: route oral
Rattus norvegicus [27] = assay: Compound was tested for the inhibition of rat reversed passive Arthus pleurisy after peroral administration of 100 mg/kg dose at 0.28 mL of exudate volume with 0.86 mL of control (injected intrapleurally); details: route oral; procedure, shortened: as §4
Rattus norvegicus [28] = assay: Antiinflammatory activity on Zymosan-induced rat's paw edema(ZPE) after peroral administration of 100 mg/kg dose with control swelling of 71.7%; details: route oral; procedure, shortened: as §1
Rattus norvegicus [29] = assay: Antiinflammatory activity on Carrageenan rat's paw edema(CPE) after peroral administration of 10 mg/kg dose with control swelling of 75.8%; details: route oral
Rattus norvegicus [30] = assay: Antiinflammatory activity on Carrageenan rat's paw edema(CPE) after peroral administration of 3 mg/kg dose with control swelling of 75.8%; details: route oral
Rattus norvegicus [31] = assay: Compound was tested for the inhibition of arachidonic acid-induced rat's paw edema(APE) after peroral administration of 30 mg/kg dose; details: route oral; procedure, shortened: as §5
Rattus norvegicus [32] = assay: Compound was tested for the inhibition of rat reversed passive Arthus pleurisy after peroral administration of 100 mg/kg dose at 0.71 mL of exudate volume with 0.84 mL of control (injected intrapleurally); details: route oral; procedure, shortened: as §4
Rattus norvegicus [33] = assay: Antiinflammatory activity on Zymosan-induced rat's paw edema(ZPE) after peroral administration of 100 mg/kg dose with control swelling of 62.8%; details: route oral; procedure, shortened: as §1
Rattus norvegicus [34] = assay: Compound was tested for the inhibition of rat reversed passive Arthus pleurisy after peroral administration of 100 mg/kg dose at 4.81*10e6 no of cells with 5.72*10e6 cells of control; details: route oral; procedure, shortened: as §3
Rattus norvegicus [35] = assay: Antiinflammatory activity on Carrageenan rat's paw edema(CPE) after peroral administration of 100 mg/kg dose with control swelling of 68.1%; details: route oral
Rattus norvegicus [36] = assay: Compound was tested for the inhibition of rat reversed passive Arthus pleurisy after peroral administration of 100 mg/kg dose at 0.58 mL of exudate volume with 0.82 mL of control (injected intrapleurally); details: route oral; procedure, shortened: as §4
Rattus norvegicus [37] = assay: Antiinflammatory activity on Carrageenan rat's paw edema(CPE) after peroral administration of 100 mg/kg dose with control swelling of 73.7%; details: route oral
Rattus norvegicus [38] = assay: Compound was tested for the inhibition of rat reversed passive Arthus pleurisy after peroral administration of 100 mg/kg dose at 3.44*10e6 no of cells with 7.4*10e6 cells of control; details: route oral; procedure, shortened: as §3
Rattus norvegicus [39] = assay: Antiinflammatory activity on Zymosan-induced rat's paw edema(ZPE) after peroral administration of 100 mg/kg dose with control swelling of 72.9%; details: route oral; procedure, shortened: as §1

SMILES: O=C(Nc1cccnc1)c1c(O)c2cccnc2n(-c2ccccc2)c1=O
- Swelling (Rattus norvegicus [1]): 50.2%
- inhibition in vivo at 10 mg/kg (Rattus norvegicus [2]): 25.4%
- inhibition in vivo at 100 mg/kg (Rattus norvegicus [3]): 30.3%
- inhibition in vivo at 25 mg/kg (Rattus norvegicus [4]): 62.9%
- inhibition in vivo at 10 mg/kg (Rattus norvegicus [5]; Rattus norvegicus, po): 33.8%
- Inhibition (Rattus norvegicus [5]; route oral, 10 mg/kg): 22.7%
- inhibition in vivo at 100 mg/kg (Rattus norvegicus [6]): 30.5%
- inhibition in vivo at 100 mg/kg (Rattus norvegicus [7]): 30.8%
- inhibition in vivo at 3 mg/kg (Rattus norvegicus [8]): 40.9%
- Swelling (Rattus norvegicus [9]): 30.5%
- inhibition in vivo at 10 mg/kg (Rattus norvegicus [10]): 41.2%
- Swelling (Rattus norvegicus [11]): 53.2%
- inhibition in vivo at 100 mg/kg (Rattus norvegicus [12]): 30.5%
- inhibition in vivo at 30 mg/kg (Rattus norvegicus [13]): 43.9%
- inhibition in vivo at 5 mg/kg (Rattus norvegicus [14]): 33.3%
- Swelling (Rattus norvegicus [15]): 50.8%
- inhibition in vivo at 3 mg/kg (Rattus norvegicus [16]): 21.9%
- Swelling (Rattus norvegicus [17]): 38.2%
- inhibition in vivo at 25 mg/kg (Rattus norvegicus [18]): 42.1%
- inhibition in vivo at 100 mg/kg (Rattus norvegicus [19]): 75.3%
- Swelling (Rattus norvegicus [20]): 30.6%
- inhibition in vivo at 5 mg/kg (Rattus norvegicus [21]): 50%
- inhibition in vivo at 10 mg/kg (Rattus norvegicus [22]): 55.7%
- Swelling (Rattus norvegicus [23]): 44.4%
- Swelling (Rattus norvegicus [24]): 28.9%
- inhibition in vivo at 10 mg/kg (Rattus norvegicus [25]): 44%
- inhibition in vivo at 3 mg/kg (Rattus norvegicus [26]): 20.2%
- inhibition in vivo at 100 mg/kg (Rattus norvegicus [27]): 75.3%
- Swelling (Rattus norvegicus [28]): 50%
- Swelling (Rattus norvegicus [29]): 58.6%
- Swelling (Rattus norvegicus [30]): 60.5%
- inhibition in vivo at 30 mg/kg (Rattus norvegicus [31]): 40.7%

SMILES: O=C(Nc1ccc([N+](=O)[O-])cc1)c1c(O)c2cccnc2n(-c2ccccc2)c1=O
- inhibition in vivo at 100 mg/kg (Rattus norvegicus [32]): 16.7%
- inhibition in vivo at 100 mg/kg (Rattus norvegicus [3]): -7.6%
- inhibition in vivo at 100 mg/kg (Rattus norvegicus [7]): -25.8%
- Swelling (Rattus norvegicus [33]): 67.6%
- inhibition in vivo at 100 mg/kg (Rattus norvegicus [34]): 18.5%
- Swelling (Rattus norvegicus [35]): 85.7%

SMILES: O=C(NCc1cccnc1)c1c(O)c2cccnc2n(-c2ccccc2)c1=O
- inhibition in vivo at 100 mg/kg (Rattus norvegicus [3]): 25.5%
- inhibition in vivo at 100 mg/kg (Rattus norvegicus [7]): 14.7%
- inhibition in vivo at 100 mg/kg (Rattus norvegicus [36]): 29.3%
- Swelling (Rattus norvegicus [37]): 62.8%
- inhibition in vivo at 100 mg/kg (Rattus norvegicus [38]): 53.5%
- Swelling (Rattus norvegicus [39]): 54.3%
